Assay results reported in ChEMBL document CHEMBL4725282, “Discovery of a Conformationally Constrained Oxazolidinone with Improved Safety and Efficacy Profiles for the Treatment of Multidrug-Resistant Tuberculosis” (J Med Chem, 2020).

Assays:
[1] = Genotoxicity in CHO-WBL cells assessed as chromosome aberration at 90 to 397.1 ug/ml measured after 20 hrs in absence of S9 fraction by Giemsa staining based; type: toxicity, cell-based, Cricetulus griseus; conditions: chinese hamster, dose 90-397.1 µg/ml
How it was run: (§1)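 CHO-WBL cells in McCoy's 5A with 10% FBS, seeded 20-24 h before treatment. Compound in DMSO, with or without serum-free S-9 mix. Treatment either 3 h, then HBSS wash and 17 h further culture, or 20 h; harvest at 20 h from treatment start. Colcemid 0.1 μg/mL for the final 2 h, hypotonic KCl, methanol:acetic acid fixation, Giemsa stain. 300 metaphases per concentration (150 per duplicate flask) scored.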

[2] = Toxicity in male Sprague-Dawley rat assessed as changes in neuropsychic symptoms at 50 to 450 mg/kg/day, po administered for 4 weeks followed by 2 week recovery period measured during last 24 hrs of recovery period; type: organism-based; conditions: in vivo, 672 h, dose 50-450 mg/kg/day
How it was run: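 SD rats aged 6-7 weeks, 12 male and 12 female per group, in four groups: vehicle control, 50, 150 and 450 mg/kg/day. Dosing was oral, once daily, for 4 weeks, then a 2-week recovery period. Clinical symptoms were observed starting before administration. 8 per sex were dissected after the last dose and the remaining 4 per sex after 14 days of recovery.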

[3] = Toxicity in female Sprague-Dawley rat assessed as change in mean platelet volume at 450 mg/kg/day, po administered for 4 weeks followed by 2 week recovery period (Rvb =7.1 +/- 0.5 fL); type: organism-based; conditions: in vivo, 672 h
[4] = Toxicity in male Sprague-Dawley rat assessed as ophthalmic changes at 50 to 450 mg/kg/day, po administered for 4 weeks measured within 7 days of post last dose; type: organism-based; conditions: in vivo, 672 h, dose 50-450 mg/kg/day
[5] = Toxicity in female Sprague-Dawley rat assessed as change in reticulocyte level at 150 mg/kg/day, po administered for 4 weeks followed by 2 week recovery period (Rvb =2.85 +/- 0.53 %); type: organism-based; conditions: in vivo, 672 h
[6] = Toxicity in male Sprague-Dawley rat assessed as change in hemoglobin count at 450 mg/kg/day, po administered for 4 weeks followed by 2 week recovery period (Rvb =144 +/- 5 g/L); type: organism-based; conditions: in vivo, 672 h
[7] = Toxicity in male Sprague-Dawley rat assessed as change in mean corpuscular volume at 50 mg/kg/day, po administered for 4 weeks followed by 2 week recovery period (Rvb =57.5 +/- 2.0 fL); type: organism-based; conditions: in vivo, 672 h
[8] = Toxicity in female Sprague-Dawley rat assessed as change in platelet count at 450 mg/kg/day, po administered for 4 weeks followed by 2 week recovery period (Rvb =1051 +/- 122 10^9/L); type: organism-based; conditions: in vivo, 672 h
[9] = Toxicity in female Sprague-Dawley rat assessed as change in neutrophil level at 450 mg/kg/day, po administered for 4 weeks followed by 2 week recovery period (Rvb =18.5 +/- 5.3 %); type: organism-based; conditions: in vivo, 672 h
[10] = Genotoxicity in CHO-WBL cells assessed as chromosome aberration at 20 to 150 ug/ml incubated for 3 hrs followed by compound washout and measured after 17 hrs in presence of S9 fraction by Giemsa staining based; type: toxicity, subcellular, Cricetulus griseus; conditions: chinese hamster, s9, 3 h, dose 20-150 µg/ml; how it was run: as §1
[11] = Clearance in Balb/c mouse at 2.5 mg/kg, iv by LC-MS/MS analysis; type: ADME, organism-based; conditions: in vivo
How it was run: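 Female BALB/c mice (20–25 g), five per route. Oral dose 25 mg/kg in 0.5% carboxymethyl cellulose; i.v. dose 2.5 mg/kg in 10% DMSO/physiological saline. Blood sampled 5 min–72 h after p.o. and 2 min–48 h after i.v. Analyte quantified by LC/MS/MS (ESI positive, C18, isocratic methanol/water). Parameters from non-compartmental analysis.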

[12] = Toxicity in male Sprague-Dawley rat assessed as effect on food consumption at 50 to 450 mg/kg/day, po administered for 4 weeks measured at 1 week interval; type: organism-based; conditions: in vivo, 672 h, dose 50-450 mg/kg/day
[13] = Toxicity in female Sprague-Dawley rat assessed as histopathological changes at 50 to 450 mg/kg/day, po administered for 4 weeks followed by 2 week recovery period; type: organism-based; conditions: in vivo, 672 h, dose 50-450 mg/kg/day
How it was run: (§2)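 SD rats, 6-7 weeks old (96 in total), split into vehicle, 50, 150 and 450 mg/kg/day groups of 12 females and 12 males each, given oral doses once daily for 4 weeks, then 2 weeks of recovery. Mortality, body weight, food intake, eyes, urine and neuropsychic signs were observed. Organ and bone marrow histopathology was done on 8 rats per sex per group after the last dose and on the remaining 4 per sex after 14 days of recovery.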

Cytochrome P450 3A4 = Cytochrome P450 3A4 (Homo sapiens, UniProt P08684); test: Inhibition of CYP3A4 in human liver microsomes after 20 mins by LC-MS/MS analysis; type: ADME
How it was run: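 Human liver microsomes (0.2 mg/mL) in phosphate buffer, 20 min incubation with compound at 0.1-50 μM alongside isoform-specific substrates and a positive control. Substrate remaining monitored by LC-MS/MS at each concentration; IC50 derived.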

[14] = Toxicity in male Sprague-Dawley rat assessed as change in mean corpuscular volume at 150 mg/kg/day, po administered for 4 weeks followed by 2 week recovery period (Rvb =57.5 +/- 2.0 fL); type: organism-based; conditions: in vivo, 672 h
[15] = Genotoxicity in CHO-WBL cells assessed as chromosome aberration at 20 to 150 ug/ml measured after 20 hrs in presence of S9 fraction by Giemsa staining based; type: toxicity, subcellular, Cricetulus griseus; conditions: chinese hamster, s9, 20 h, dose 20-150 µg/ml; how it was run: as §1
[16] = Toxicity in female Sprague-Dawley rat assessed as ophthalmic changes at 50 to 450 mg/kg/day, po administered for 4 weeks followed by 2 week recovery period; type: organism-based; conditions: in vivo, 1008 h, dose 50-450 mg/kg/day, time 6 weeks; how it was run: as §2
[17] = Toxicity in female Sprague-Dawley rat assessed as histopathological changes at 50 to 450 mg/kg/day, po administered for 4 weeks measured post last dose; type: organism-based; conditions: in vivo, 672 h, dose 50-450 mg/kg/day; how it was run: as §2
[18] = Toxicity in male Sprague-Dawley rat assessed as change in mean platelet volume at 50 mg/kg/day, po administered for 4 weeks followed by 2 week recovery period (Rvb =7.0 +/- 0.4 fL); type: organism-based; conditions: in vivo, 672 h
[19] = Toxicity in male Sprague-Dawley rat assessed as change in lymphocyte level at 450 mg/kg/day, po administered for 4 weeks followed by 2 week recovery period (Rvb =77.4 +/- 3.7 %); type: organism-based; conditions: in vivo, 672 h
[20] = Toxicity in male Sprague-Dawley rat assessed as change in reticulocyte level at 450 mg/kg/day, po administered for 4 weeks followed by 2 week recovery period (Rvb =2.48 +/- 0.34 %); type: organism-based; conditions: in vivo, 672 h
[21] = Toxicity in female Sprague-Dawley rat assessed as histopathological changes in bone marrow at 450 mg/kg/day, po administered for 4 weeks measured post last dose; type: organism-based; conditions: in vivo, 672 h; how it was run: as §2
[22] = Toxicity in male Sprague-Dawley rat assessed as change in lymphocyte level at 50 mg/kg/day, po administered for 4 weeks followed by 2 week recovery period (Rvb =77.4 +/- 3.7 %); type: organism-based; conditions: in vivo, 672 h
[23] = Toxicity in Mycobacterium tuberculosis H37Rv infected Balb/c mouse assessed as change in body weight at 100 mg/kg/day, po administered via gavage 5 times per week for 3 weeks starting from 10 days post-infection (reference value: 21.29 +/- 0.84 g); type: organism-based; conditions: in vivo, 504 h, time 21 day

Cytochrome P450 3A4, sequence (P08684 whole entry, canonical isoform): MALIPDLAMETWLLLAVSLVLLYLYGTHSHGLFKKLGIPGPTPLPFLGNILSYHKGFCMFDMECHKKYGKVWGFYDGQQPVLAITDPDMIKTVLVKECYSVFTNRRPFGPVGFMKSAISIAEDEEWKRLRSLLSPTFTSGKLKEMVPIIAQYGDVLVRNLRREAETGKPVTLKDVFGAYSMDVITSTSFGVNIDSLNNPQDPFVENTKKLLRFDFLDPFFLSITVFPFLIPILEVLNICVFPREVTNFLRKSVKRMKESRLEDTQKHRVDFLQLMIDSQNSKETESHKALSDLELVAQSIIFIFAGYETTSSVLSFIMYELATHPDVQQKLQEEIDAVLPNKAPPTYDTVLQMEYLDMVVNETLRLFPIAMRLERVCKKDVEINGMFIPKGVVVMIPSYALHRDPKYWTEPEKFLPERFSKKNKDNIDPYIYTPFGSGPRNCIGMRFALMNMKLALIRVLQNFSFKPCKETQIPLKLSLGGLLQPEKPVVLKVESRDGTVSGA

For `CC(=O)NC[C@@H]1OC(=O)N2c3cc(F)c(N4CC[S+]([O-])CC4)cc3OC[C@@H]12`, the Activity [1] was “Non-Toxic”.
With `CC(=O)NC[C@@H]1OC(=O)N2c3cc(F)c(N4CCSCC4)cc3OC[C@@H]12` the Activity [2] was “Non-Toxic”, the Activity [3] was 7.5 fL and the Activity [4] was “Non-Toxic”. The Activity [5] was 2.89%, the Activity [6] was 139 g/L and the Activity [7] was 59.7 fL. The Activity [8] was 735 10^9/L, the Activity [9] was 11.8% and the Activity [10] was “Non-Toxic”. The clearance [11] was 36.5 mL/min/kg, the Activity [12] was “Non-Toxic” and the Activity [13] was “Non-Toxic”. For the same molecule, the IC50 (Cytochrome P450 3A4) was over 50 µM, the Activity [14] was 58.5 fL and the Activity [15] was “Non-Toxic”. The Activity [16] was “Non-Toxic”, the Activity [17] was “Non-Toxic” and the Activity [18] was 7 fL. The Activity [19] was 80.7%, the Activity [20] was 2.99% and the Activity [21] was “Non-Toxic”. It also gave an Activity [22] of 82% and an Activity [23] of 21.25 g.
